Source: PMC11152975 (International Journal of Pharmaceutics: X, 2024)
Where two headings read alike, the source gives them in different places.

Columns and labels:
[1] = test system: MCF-7 human breast cancer cells; experiment: In vitro cytotoxicity, MTT assay; type: cell-based; conditions: read-out: mean IC50
How it was run: (§1)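 Cells kept in phenol red-free DMEM with 10% FBS, L-glutamine and antibiotics at 37 °C, 5% CO2, then seeded in 96-well plates. They were exposed to a range of test compound concentrations (free drug in DMSO or micellar formulations) for 24, 48 or 72 h. Next, 0.5 mg/mL MTT for 2 h, absorbance read at 550 nm. Viability expressed as % of untreated control wells.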

[2] = test system: MDA-MB-231 human breast cancer cells; experiment: In vitro cytotoxicity, MTT assay; type: cell-based; conditions: read-out: mean IC50
How it was run: as §1

[3] = low solubility and low permeability; cited from earlier work
[4] = molecular target: T1, bovine serum albumin (BSA) (Bos taurus, UniProt P02769); experiment: Protein adsorption to micelles: incubation with BSA, DLS and TEM; type: physicochemical
T1 sequence (P02769 25-607): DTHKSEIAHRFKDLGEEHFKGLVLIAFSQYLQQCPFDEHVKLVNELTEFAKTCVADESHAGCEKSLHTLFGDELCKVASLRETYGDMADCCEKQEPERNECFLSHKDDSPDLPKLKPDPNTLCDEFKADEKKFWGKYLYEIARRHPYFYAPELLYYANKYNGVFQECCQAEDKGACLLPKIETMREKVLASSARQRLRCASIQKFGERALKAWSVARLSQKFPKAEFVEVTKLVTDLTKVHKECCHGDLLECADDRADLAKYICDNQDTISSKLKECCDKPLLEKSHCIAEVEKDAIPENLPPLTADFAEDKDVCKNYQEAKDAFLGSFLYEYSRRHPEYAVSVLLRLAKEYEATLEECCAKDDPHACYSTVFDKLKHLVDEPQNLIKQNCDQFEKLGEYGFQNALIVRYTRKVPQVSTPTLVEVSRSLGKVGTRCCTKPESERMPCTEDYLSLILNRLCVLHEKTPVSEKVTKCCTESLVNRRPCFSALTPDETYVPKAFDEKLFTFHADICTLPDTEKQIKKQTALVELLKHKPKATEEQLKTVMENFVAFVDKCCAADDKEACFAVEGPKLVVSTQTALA
How it was run: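 Drug-loaded micelles were incubated with 45 mg/mL bovine serum albumin in 0.01 M PBS (pH 7.4) at 37 °C for 8 h, with BSA alone and micelles alone incubated in PBS as controls. Hydrodynamic size and polydispersity were read by DLS (n = 3, mean ± SD). For TEM, samples settled 20 s on carbon-coated grids and were negatively stained with 2% phosphotungstic acid in PBS, pH 7.0.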

[5] = molecular target: T1, bovine serum albumin (BSA); conditions: ref Liu et al., 2005; cited from earlier work

| Compound | IC50 ([1]; MCF7, 24 h) [nM] | IC50 ([1]; MCF7, 48 h) [nM] | IC50 ([1]; MCF7, 72 h) [nM] | IC50 ([2]; MDA-MB-231, 24 h) [nM] | IC50 ([2]; MDA-MB-231, 48 h) [nM] | IC50 ([2]; MDA-MB-231, 72 h) [nM] | biopharmaceutical classification system (BCS) class [3] | Size (hydrodynamic) ([4]; 8-h incubation at 37 °C in 0.01 M PBS pH 7.4, sample alone) [nm] | Polydispersity ([4]; 8-h incubation at 37 °C in PBS, sample alone) | hydrodynamic diameter [5] [nm] |
| --- | --- | --- | --- | --- | --- | --- | --- | --- | --- | --- |
| CC(=O)O[C@H]1C(=O)[C@@]2(C)[C@H]([C@H](OC(=O)c3ccccc3)[C@]3(O)C[C@H](OC(=O)[C@H](O)[C@@H](NC(=O)c4ccccc4)c4ccccc4)C(C)=C1C3(C)C)[C@]1(OC(C)=O)CO[C@@H]1C[C@@H]2O [Free PTX (in DMSO), Paclitaxel] | > 1000 | 384 | 297 | 21.6 | 10.8 | 9.7 | class IV |  |  |  |
| bovine serum albumin [BSA] |  |  |  |  |  |  |  | 8.2 ± 0.1 | 0.236 ± 0.019 | 7.9 ± 0.4 |
